Compound activity from PubChem BioAssay.
Hits are enriched below; roughly 2.1% of the tested compounds scored in any of these assays.
CHRM1 PAM = human CHRM1 positive allosteric modulation. P11229. CHO-K1 hM1, Fluo-8 calcium fluorescence, ACh EC20; 0% = ACh EC20, 100% = maximal ACh. activation, % at 3 µM. 0.088% of 360,000 active. AID 588819; in the data active = activation above about 19%, passing the limit was not always enough
Target sequence (P11229 whole entry, looked up): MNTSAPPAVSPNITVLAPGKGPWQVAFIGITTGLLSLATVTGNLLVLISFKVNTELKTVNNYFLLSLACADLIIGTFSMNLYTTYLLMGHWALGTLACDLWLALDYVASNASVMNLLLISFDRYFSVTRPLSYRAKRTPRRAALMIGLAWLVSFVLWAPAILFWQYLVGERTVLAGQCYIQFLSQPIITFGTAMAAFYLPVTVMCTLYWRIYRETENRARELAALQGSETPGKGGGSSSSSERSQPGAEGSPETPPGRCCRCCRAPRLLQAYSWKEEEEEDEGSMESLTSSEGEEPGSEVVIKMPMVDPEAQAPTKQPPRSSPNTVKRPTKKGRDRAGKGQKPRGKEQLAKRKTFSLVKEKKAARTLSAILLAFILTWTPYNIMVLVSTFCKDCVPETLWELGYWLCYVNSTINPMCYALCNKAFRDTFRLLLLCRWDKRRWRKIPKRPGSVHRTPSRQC
CHRM5 antagonist = CHRM5 antagonism in calcium assay; P08912; 0.59% of 360,000 active; inhibition, % at 3 µM; CHO-hM5 cells, Fluo-8 calcium fluorescence, ACh EC80;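 active = inhibition above a per-plate cutoff, the mean of that plate's test compounds plus 3 SD, cut at about 27% in these data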;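 note: 0% = acetylcholine EC80 with DMSO and 100% = DMSO without agonist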
CHRM1 antagonist = antagonists of human M1 muscarinic receptor | P11229 | CHO-K1 hM1, Fluo-8 calcium fluorescence, ACh EC80 antagonist | inhibition, % at 3 µM | 1.3% of 360,000 active | AID 588852;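 active = percent inhibition above its own plate's cutoff, namely the mean of that plate's compound wells plus 3 SD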;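 note: peak over basal fluorescence ratio during 140 s after agonist addition; 0% = ACh EC80 plus DMSO and 100% = DMSO alone without agonist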
CHRM1 agonist = activates human CHRM1 receptor. P11229. CHO-K1 hM1, Fluo-8 calcium fluorescence, agonist mode; 0% DMSO, 100% acetylcholine EC100. activation, % at 3 µM. 0.33% of 360,000 active;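 active = activation above the run's mean compound activation plus 3 SD, cut at about 16% in these data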;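 note: peak over basal fluorescence ratio within a 140 s kinetic read after compound addition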
M5 ag = CHRM5 agonism in calcium assay. activation, % at 3 µM. CHO-K1 hM5 cells, Fluo-8 calcium fluorescence; 0% DMSO wells, 100% maximal acetylcholine response. P08912. 0.19% of 360,000 active;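 active = activation above the run's mean over test compounds plus 3 SD, cut at about 23% in these data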;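 note: signal is peak over basal fluorescence ratio across the kinetic read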
M5 PAM = potentiates acetylcholine response at human M5 receptor; P08912; CHO-K1 hM5, Fluo-8 calcium, ACh EC20 PAM; 0% = ACh EC20, 100% = ACh EC100; activation, % at 3 µM; 0.3% of 360,000 active; AID 624038;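 active = activation above the run cutoff, the mean activation of all test compounds plus 3 SD, cut at about 18% in these data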
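Measured by: Fluo-8 calcium fluorescence; material: human M5 receptor in CHO-K1 cells; schedule: Post-acetylcholine fluorescence recording 140 s; benchmarks: low control EC20 acetylcholine (0%), high control EC100 acetylcholine (100%); read-out: Max/basal fluorescence ratio as % of EC20–EC100 ACh window; compound: single dose, 3 µM nominal final test concentration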
* marks the source's active call; other numbers are inactive results; · = no result shown.

SMILES	CHRM1 PAM	CHRM5 antagonist	CHRM1 antagonist	CHRM1 agonist	M5 ag	M5 PAM
COc1ccc(C(=O)Nc2ccc(Cl)cc2C(=O)NCc2ccco2)cc1OC	-2	12	13	-1	0	-17
COc1ccc(C(=O)/C=C/C(=O)N(CC(=O)NC2CCCCC2)Cc2cccs2)c(O)c1	5	19	13	2	11	-4
CCCn1c(/N=C/c2ccc3c(c2)OCO3)nc2ccccc21	0	4	0	-7	-2	1
CC(C)CCN(C(=O)c1csnn1)C(C(=O)NC1CCCCC1)c1ccc(F)cc1 (configuration not stated)	-4	12	8	-10	-5	-2
Cc1ccc(C)c(OCc2cc(C(=O)N(C)Cc3ccccn3)no2)c1	1	5	-4	-1	-1	-3
COc1ccc(/C=N/N=C2/NC(=O)C(CC(=O)O)S2)cc1OS(=O)(=O)c1ccccc1 (configuration not stated)	4	7	-6	-2	2	-4
Nc1nc(N)c(Br)c(Nc2ccc(Cl)c(Cl)c2)n1	3	0	-2	6	25*	29*
CCc1ccccc1NC(=O)C1CCN(C(=O)c2cccs2)CC1	14	3	-6	-4	-1	2
COc1ccc(CCNC(=O)COC(=O)C2CC2)cc1OC	0	-13	-6	-2	0	20*
O=C(Nc1ccc2c(c1)OCCO2)C(c1ccnc2ccccc12)N1CCN(c2ccc(F)cc2)CC1 (configuration not stated)	-2	-4	-3	-1	21	19*
O=C(NCC(=O)N1CCN(c2ccccc2)CC1)c1ccc(Cl)cc1	3	-3	69*	-2	-4	8
COc1ccc(C(=O)N/N=C/c2cccnc2)cc1	8	4	-16	-1	-3	2
O=C(COC(=O)c1ccc(O)cc1O)NC(=O)Cc1ccccc1	2	16	4	33*	23	-5
CCOc1ccc(NC(=O)CSc2nncc(=O)[nH]2)cc1	15	-1	-23	-3	-2	3
N#C/C(=C/c1ccncc1)c1nc2ccccc2s1	-9	30*	9	5	26*	-15
C[C@@H](NC(=O)c1nc[nH]c1C(=O)NCC(=O)OCc1ccccc1)c1ccccc1	-13	28*	33*	-2	-4	-35
CCOC(=O)C1CCCN(CCc2ccccc2)C1 (configuration not stated)	-12	20	49*	18*	-17	-32
CC(NC(=O)c1ccc(Cl)c(S(=O)(=O)N2CCCCCC2)c1)c1cccnc1 (configuration not stated)	-27	4	37*	-7	-2	-7
N#Cc1c(Cl)nsc1NN	-13	31*	17	3	10	-20
CC[n+]1c(-c2ccc(C)cc2)csc1Nc1c(C)n(C)n(-c2ccccc2)c1=O	-26	1	35*	-8	-9	-12
O=C(COC(=O)c1ccc(Br)o1)Nc1ccc2c(c1)OCCO2	27*	-3	-20	0	2	-1
O=C(COC(=O)/C=C/c1ccco1)NCc1ccc(Cl)cc1	8	15	-8	-6	-1	-8
Cc1ccc(S(=O)(=O)Oc2ccc(C)cc2/C=N/N=C2\NC(=O)C(C)S2)cc1 (configuration not stated)	7	-14	-26	-3	-9	18*
CCCCCC(CC(=O)NO)C(=O)NC(C(=O)N1CCCC1CO)C(C)C (configuration not stated)	-5	-6	-3	-4	0	-2
CS(=O)(=O)N(CC(=O)N1CCc2ccccc2C1)c1cccc(Br)c1	2	4	9	-3	-1	-4
SMILES	CHRM1 PAM	CHRM5 antagonist	CHRM1 antagonist	CHRM1 agonist	M5 ag	M5 PAM
Cc1ccc2c(c1)C(=O)C(=O)N2Cc1ccc(Br)cc1	9	17	0	21*	31*	0
COc1ccccc1C(=O)NCCC(=O)N1CCN(c2ccc(C(F)(F)F)cn2)CC1	-6	12	11	-3	2	-11
COc1ccc(N(C)S(=O)(=O)c2cccc(C(=O)OCC(=O)Nc3cc(C)ccc3OC)c2)cc1	-20	20	36*	1	2	-12
COc1c(C)cc(C(=O)C2CCCN(Cc3cccc4nccnc34)C2)cc1C (configuration not stated)	-29	-5	42*	-12	-10	6
Cc1cc(OCc2cc(C(=O)N3CCN(C)C(=O)[C@@H]3C)no2)cc(C)c1Cl	-13	-7	38*	5	7	-10
COc1ccc(-c2n[nH]c(C)c2-c2ccc(Cl)cc2)c(O)c1OC	-10	20	35*	0	6	-14
COc1cc2c(cc1OC)-c1cc(OCCN3CCOCC3)nc(=O)n1CC2	5	3	-9	-1	-6	25*
O=C(CSc1ccccn1)NCc1ccc2c(c1)OCO2	4	7	-4	-5	-1	2
O=C(c1[nH]c(C(F)(F)F)nc1-c1ccccc1)N1CCCCC1	0	-3	2	-1	3	2
CC(C)c1ccc(CNC(=O)C2CC(=O)N(C3CCCCC3)C2)cc1 (configuration not stated)	0	3	7	-2	0	-3
CN(C)CC/C=C1/c2cc(F)ccc2CSc2ccc(F)cc21	-21	98*	100*	-8	-7	-20
Cn1c(NCCc2ccncc2)nc2cc(-c3cccc(Cl)c3)sc2c1=O	-2	-3	-2	-4	0	1
CC(=O)Nc1cccc(NC(=O)CSc2ncc(-c3ccccc3)[nH]2)c1	2	8	2	0	1	-5
CC(C)n1cc(CNC(=O)C2CCC(=O)N(Cc3ccccc3F)C2)cn1 (configuration not stated)	1	2	-2	-2	-2	0
CS(=O)(=O)NCCNc1ccc(Cl)cc1[N+](=O)[O-]	-20	9	23*	-5	3	-13
COc1ccc(OC)c(S(=O)(=O)N2CCN(C34CC5CC(CC(C5)C3)C4)CC2)c1	-20	7	48*	-6	-3	6
COc1ccc(C(C#N)=Cc2ccc(N(C)CCC#N)cc2)cc1	-15	28*	29	0	3	-16
